{"data": "Measurements gathered from unrelated publications", "target": "Homeodomain-interacting protein kinase 2 (HIPK2, Homo sapiens, UniProt Q9H2X6)", "read-out": "enzyme activity", "mode": "inhibitor", "note": "Lines come from different studies, so protocols differ."}
{"SMILES": "Nc1nc(Nc2ccccc2)sc1C(=O)c1c(F)cccc1F", "conditions": "10 µM", "remaining activity": "16%"}
{"SMILES": "Oc1cccc(-c2nc(N3CCOCC3)c3oc4ncccc4c3n2)c1", "conditions": "10 µM", "remaining activity": "18%"}
{"SMILES": "CCN(CC)c1ccc(C2=NNC(=O)CC2C)cc1[N+](=O)[O-] (stereo not shown)", "conditions": "10 µM", "remaining activity": "106%"}
{"SMILES": "CCCOc1ccc(OC)c(F)c1C(=O)c1ccc(C(=O)N[C@@H]2CNC[C@H]2NC(=O)c2ccc3[nH]ncc3c2)cc1", "conditions": "10 µM", "remaining activity": "94%"}
{"SMILES": "O=C(O)c1ccc2c(c1)nc(Nc1ccc(F)c(Cl)c1)c1ccncc12", "assay": "radiometric", "conditions": "1 µM", "remaining activity": "1%"}
{"SMILES": "Nc1nc(NC2CCCCC2)sc1C(=O)c1ccccc1", "conditions": "10 µM", "remaining activity": "64%"}
{"SMILES": "O=C(Nc1cnn(-c2csc(C(=O)NC3COC3)c2)c1)Nc1c(F)cccc1Cl", "conditions": "5 µM", "remaining activity": "92.6%"}
{"SMILES": "Cc1ccc(C(=O)Nc2ccc(CN3CCN(C)CC3)c(C(F)(F)F)c2)cc1C#Cc1cnc2cccnn12", "conditions": "23.5 nM", "remaining activity": "100%"}
{"SMILES": "Cn1c(=O)n(-c2ccc(C(C)(C)C#N)cc2)c2c3cc(-c4cnc5ccccc5c4)ccc3ncc21", "conditions": "10 µM", "remaining activity": "101%"}
{"SMILES": "O=C(O)c1ccc2c(c1)nc(Nc1ccc(Cl)cc1)c1ncncc12", "assay": "radiometric", "conditions": "1 µM", "remaining activity": "-2%"}
{"SMILES": "Cc1cnc(NC2CCOCC2)nc1-n1cnc(C(=O)NC(CN)c2cc(F)cc(Cl)c2)c1 (stereo not shown)", "assay": "radiometric", "conditions": "1 µM", "remaining activity": "92%"}
{"SMILES": "O=C(O)c1ccc2c(c1)nc(NCCc1ccccc1)c1ncncc12", "assay": "radiometric", "conditions": "1 µM", "remaining activity": "7%"}
{"SMILES": "CC(C)(C)c1nc(-c2cccc(NS(=O)(=O)c3c(F)cccc3F)c2F)c(-c2ccnc(N)n2)s1", "assay": "radiometric", "conditions": "1 µM", "remaining activity": "80%"}
